Experimental data reported in ChEMBL document CHEMBL5724801, “EUbOPEN Chemogenomics Library - Multiplex” (2024).
Where “and” joins values, the source holds several entries; their conditions need not be identical. Identical values can stand only once.

Columns and labels:
Format in all cases: toxicity, cell-based
[1] = tested on: Fibroblast; experiment: Multiplex assay against human fibroblast
Outline: (§1)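 Live cells were stained at seeding with Hoechst33342, BioTracker Green Microtubule Cytoskeleton Dye, MitoTracker Red and Annexin V Alexa Fluor 680. Following compound addition, they were imaged on a CQ1 microscope at 37°C and 5% CO2 and gated by CellPathfinder machine learning into Hoechst high-intensity objects or normal cells, with normal cells split into healthy, pyknosed or fragmented nuclei and pyknosed cells into mitotic or apoptotic. Tubulin, mitochondrial-mass and membrane-permeability phenotypes are per cents of healthy-nucleus cells.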

[2] = tested on: HEK-293T; experiment: Multiplex assay against HEK293T; conditions: human; outline: as §1
[3] = tested on: U2OS; experiment: Multiplex assay against U2OS; conditions: human; outline: as §1
[4] = 12 h, 1 µM, compound concentration 1 uM
[5] = 12 h, 10 µM, compound concentration 10 uM
[6] = 24 h, 1 µM, compound concentration 1 uM
[7] = 24 h, 10 µM, compound concentration 10 uM
[8] = 48 h, 1 µM, compound concentration 1 uM
[9] = 48 h, 10 µM, compound concentration 10 uM

Br.CS(=O)(=O)Nc1c(O)ccc2c1CCCC2C1=NCCN1 (centres undefined)
Population Apoptotic (%) [1, 4]: 17% and 31%
Population Healthy Nuclei (%) [1, 4]: 76% and 47%
Population Hoechst High Intensity Objects (%) [1, 4]: 1% and 8%
Population Membrane Permeable-Phenotype (%) [1, 4]: 0% and 7%
Population Mitochondria Different-Phenotype (%) [1, 4]: 5% and 8%
Population Mitotic Cells (%) [1, 4]: 82% and 68%
Population Normal (%) [1, 4]: 98% and 91%
Population Pyknosed Nuclei (%) [1, 4]: 14% and 19%
Population Tubulin-Different-Phenotype (%) [1, 4]: 20% and 38%
Total Cell Count [1, 4]: 167 and 192
Population Apoptotic (%) [1, 5]: 38% and 33%
Population Fragmented Nuclei (%) [1, 5]: 20% and 38%
Population Healthy Nuclei (%) [1, 5]: 47% and 45%
Population Hoechst High Intensity Objects (%) [1, 5]: 6% and 0%
Population Mitochondria Different-Phenotype (%) [1, 5]: 7% and 5%
Population Mitotic Cells (%) [1, 5]: 61% and 66%
Population Normal (%) [1, 5]: 93% and 99%
Population Pyknosed Nuclei (%) [1, 5]: 31% and 16%
Population Tubulin-Different-Phenotype (%) [1, 5]: 21% and 43%
Total Cell Count [1, 5]: 148 and 129
Population Apoptotic (%) [1, 6]: 56% and 33%
Population Fragmented Nuclei (%) [1, 6]: 12% and 25%
Population Healthy Nuclei (%) [1, 6]: 77% and 60%
Population Hoechst High Intensity Objects (%) [1, 6]: 1% and 7%
Population Membrane Permeable-Phenotype (%) [1, 6]: 0% and 2%
Population Mitochondria Different-Phenotype (%) [1, 6]: 3% and 7%
Population Mitotic Cells (%) [1, 6]: 43% and 66%
Population Normal (%) [1, 6]: 98% and 92%
Population Pyknosed Nuclei (%) [1, 6]: 10% and 14%
Population Tubulin-Different-Phenotype (%) [1, 6]: 16% and 41%
Total Cell Count [1, 6]: 159 and 180
Population Apoptotic (%) [1, 7]: 48% and 41%
Population Fragmented Nuclei (%) [1, 7]: 16% and 41%
Population Healthy Nuclei (%) [1, 7]: 60% and 44%
Population Hoechst High Intensity Objects (%) [1, 7]: 3% and 0%
Population Membrane Permeable-Phenotype (%) [1, 7]: 0% and 10%
Population Mitochondria Different-Phenotype (%) [1, 7]: 2% and 10%
Population Mitotic Cells (%) [1, 7]: 51% and 58%
Population Normal (%) [1, 7]: 96% and 99%
Population Pyknosed Nuclei (%) [1, 7]: 23% and 13%
Population Tubulin-Different-Phenotype (%) [1, 7]: 24% and 41%
Total Cell Count [1, 7]: 148 and 130
Population Apoptotic (%) [1, 8]: 57% and 38%
Population Fragmented Nuclei (%) [1, 8]: 14% and 26%
Population Healthy Nuclei (%) [1, 8]: 76% and 61%
Population Hoechst High Intensity Objects (%) [1, 8]: 4% and 5%
Population Membrane Permeable-Phenotype (%) [1, 8]: 4% and 0%
Population Mitochondria Different-Phenotype (%) [1, 8]: 3% and 9%
Population Mitotic Cells (%) [1, 8]: 42% and 61%
Population Normal (%) [1, 8]: 95% and 94%
Population Pyknosed Nuclei (%) [1, 8]: 8% and 12%
Population Tubulin-Different-Phenotype (%) [1, 8]: 24% and 41%
Total Cell Count [1, 8]: 167 and 177
Population Apoptotic (%) [1, 9]: 61% and 33%
Population Fragmented Nuclei (%) [1, 9]: 22% and 48%
Population Healthy Nuclei (%) [1, 9]: 61% and 44%
Population Hoechst High Intensity Objects (%) [1, 9]: 6% and 1%
Population Membrane Permeable-Phenotype (%) [1, 9]: 1% and 3%
Population Mitochondria Different-Phenotype (%) [1, 9]: 2% and 9%
Population Mitotic Cells (%) [1, 9]: 38% and 66%
Population Normal (%) [1, 9]: 93% and 98%
Population Pyknosed Nuclei (%) [1, 9]: 15% and 7%
Population Tubulin-Different-Phenotype (%) [1, 9]: 21% and 45%
Total Cell Count [1, 9]: 145 and 127
Population Apoptotic (%) [2, 4]: 40% and 43%
Population Fragmented Nuclei (%) [2, 4]: 7% and 5%
Population Healthy Nuclei (%) [2, 4]: 80% and 81%
Population Hoechst High Intensity Objects (%) [2, 4]: 5% and 8%
Population Membrane Permeable-Phenotype (%) [2, 4]: 0%
Population Mitochondria Different-Phenotype (%) [2, 4]: 45% and 52%
Population Mitotic Cells (%) [2, 4]: 59% and 56%
Population Normal (%) [2, 4]: 94% and 91%
Population Pyknosed Nuclei (%) [2, 4]: 12%
Population Tubulin-Different-Phenotype (%) [2, 4]: 26% and 18%
Total Cell Count [2, 4]: 407 and 334
Population Apoptotic (%) [2, 5]: 48% and 55%
Population Fragmented Nuclei (%) [2, 5]: 8% and 6%
Population Healthy Nuclei (%) [2, 5]: 76% and 79%
Population Hoechst High Intensity Objects (%) [2, 5]: 12% and 14%
Population Membrane Permeable-Phenotype (%) [2, 5]: 0%
Population Mitochondria Different-Phenotype (%) [2, 5]: 60% and 67%
Population Mitotic Cells (%) [2, 5]: 52% and 44%
Population Normal (%) [2, 5]: 87% and 85%
Population Pyknosed Nuclei (%) [2, 5]: 14%
Population Tubulin-Different-Phenotype (%) [2, 5]: 33% and 26%
Total Cell Count [2, 5]: 381 and 292
Population Apoptotic (%) [2, 6]: 38% and 55%
Population Fragmented Nuclei (%) [2, 6]: 10% and 6%
Population Healthy Nuclei (%) [2, 6]: 79% and 80%
Population Hoechst High Intensity Objects (%) [2, 6]: 5% and 8%
Population Membrane Permeable-Phenotype (%) [2, 6]: 1% and 0%
Population Mitochondria Different-Phenotype (%) [2, 6]: 34% and 41%
Population Mitotic Cells (%) [2, 6]: 61% and 44%
Population Normal (%) [2, 6]: 94% and 91%
Population Pyknosed Nuclei (%) [2, 6]: 10% and 13%
Population Tubulin-Different-Phenotype (%) [2, 6]: 21% and 17%
Total Cell Count [2, 6]: 549 and 387
Population Apoptotic (%) [2, 7]: 30% and 34%
Population Fragmented Nuclei (%) [2, 7]: 11%
Population Healthy Nuclei (%) [2, 7]: 75% and 77%
Population Hoechst High Intensity Objects (%) [2, 7]: 6% and 11%
Population Membrane Permeable-Phenotype (%) [2, 7]: 0%
Population Mitochondria Different-Phenotype (%) [2, 7]: 40% and 46%
Population Mitotic Cells (%) [2, 7]: 69% and 65%
Population Normal (%) [2, 7]: 93% and 88%
Population Pyknosed Nuclei (%) [2, 7]: 12% and 10%
Population Tubulin-Different-Phenotype (%) [2, 7]: 23% and 21%
Total Cell Count [2, 7]: 451 and 377
Population Apoptotic (%) [2, 8]: 12% and 29%
Population Fragmented Nuclei (%) [2, 8]: 14% and 11%
Population Healthy Nuclei (%) [2, 8]: 78%
Population Hoechst High Intensity Objects (%) [2, 8]: 4% and 6%
Population Membrane Permeable-Phenotype (%) [2, 8]: 0%
Population Mitochondria Different-Phenotype (%) [2, 8]: 20% and 22%
Population Mitotic Cells (%) [2, 8]: 87% and 70%
Population Normal (%) [2, 8]: 95% and 93%
Population Pyknosed Nuclei (%) [2, 8]: 7% and 9%
Population Tubulin-Different-Phenotype (%) [2, 8]: 14% and 12%
Total Cell Count [2, 8]: 859 and 532
Population Apoptotic (%) [2, 9]: 34% and 48%
Population Fragmented Nuclei (%) [2, 9]: 16% and 14%
Population Healthy Nuclei (%) [2, 9]: 76% and 79%
Population Hoechst High Intensity Objects (%) [2, 9]: 4%
Population Membrane Permeable-Phenotype (%) [2, 9]: 1% and 0%
Population Mitochondria Different-Phenotype (%) [2, 9]: 22% and 27%
Population Mitotic Cells (%) [2, 9]: 65% and 51%
Population Normal (%) [2, 9]: 95%
Population Pyknosed Nuclei (%) [2, 9]: 6% and 5%
Population Tubulin-Different-Phenotype (%) [2, 9]: 12% and 11%
Total Cell Count [2, 9]: 671 and 584
Population Apoptotic (%) [3, 4]: 63% and 80%
Population Fragmented Nuclei (%) [3, 4]: 20% and 13%
Population Healthy Nuclei (%) [3, 4]: 75% and 82%
Population Hoechst High Intensity Objects (%) [3, 4]: 2% and 0%
Population Membrane Permeable-Phenotype (%) [3, 4]: 3% and 5%
Population Mitochondria Different-Phenotype (%) [3, 4]: 2% and 1%
Population Mitotic Cells (%) [3, 4]: 36% and 20%
Population Normal (%) [3, 4]: 97% and 100%
Population Pyknosed Nuclei (%) [3, 4]: 3%
Population Tubulin-Different-Phenotype (%) [3, 4]: 2% and 1%
Total Cell Count [3, 4]: 288 and 151
Population Apoptotic (%) [3, 5]: 69% and 100%
Population Fragmented Nuclei (%) [3, 5]: 36% and 22%
Population Healthy Nuclei (%) [3, 5]: 57% and 75%
Population Hoechst High Intensity Objects (%) [3, 5]: 1% and 0%
Population Membrane Permeable-Phenotype (%) [3, 5]: 8% and 6%
Population Mitochondria Different-Phenotype (%) [3, 5]: 0% and 6%
Population Normal (%) [3, 5]: 98% and 100%
Population Pyknosed Nuclei (%) [3, 5]: 6% and 2%
Population Tubulin-Different-Phenotype (%) [3, 5]: 1%
Total Cell Count [3, 5]: 215 and 84
Population Apoptotic (%) [3, 6]: 76% and 92%
Population Fragmented Nuclei (%) [3, 6]: 18% and 14%
Population Healthy Nuclei (%) [3, 6]: 73% and 78%
Population Hoechst High Intensity Objects (%) [3, 6]: 2% and 1%
Population Membrane Permeable-Phenotype (%) [3, 6]: 3% and 7%
Population Mitochondria Different-Phenotype (%) [3, 6]: 2%
Population Normal (%) [3, 6]: 97% and 98%
Population Pyknosed Nuclei (%) [3, 6]: 7%
Population Tubulin-Different-Phenotype (%) [3, 6]: 2% and 4%
Total Cell Count [3, 6]: 341 and 185
Population Apoptotic (%) [3, 7]: 86% and 100%
Population Fragmented Nuclei (%) [3, 7]: 31% and 16%
Population Healthy Nuclei (%) [3, 7]: 62% and 80%
Population Hoechst High Intensity Objects (%) [3, 7]: 2% and 0%
Population Membrane Permeable-Phenotype (%) [3, 7]: 5% and 3%
Population Mitochondria Different-Phenotype (%) [3, 7]: 1% and 4%
Population Mitotic Cells (%) [3, 7]: 13% and 0%
Population Normal (%) [3, 7]: 97% and 100%
Population Pyknosed Nuclei (%) [3, 7]: 6% and 2%
Population Tubulin-Different-Phenotype (%) [3, 7]: 2% and 3%
Total Cell Count [3, 7]: 240 and 103
Population Apoptotic (%) [3, 8]: 74% and 81%
Population Fragmented Nuclei (%) [3, 8]: 14% and 13%
Population Healthy Nuclei (%) [3, 8]: 78% and 76%
Population Hoechst High Intensity Objects (%) [3, 8]: 1%
Population Membrane Permeable-Phenotype (%) [3, 8]: 2% and 5%
Population Mitochondria Different-Phenotype (%) [3, 8]: 2%
Population Mitotic Cells (%) [3, 8]: 25% and 18%
Population Normal (%) [3, 8]: 98%
Population Pyknosed Nuclei (%) [3, 8]: 6% and 10%
Population Tubulin-Different-Phenotype (%) [3, 8]: 2% and 1%
Total Cell Count [3, 8]: 484 and 253
Population Apoptotic (%) [3, 9]: 90% and 100%
Population Fragmented Nuclei (%) [3, 9]: 23% and 17%
Population Healthy Nuclei (%) [3, 9]: 70% and 74%
Population Hoechst High Intensity Objects (%) [3, 9]: 1% and 0%
Population Membrane Permeable-Phenotype (%) [3, 9]: 5% and 3%
Population Mitochondria Different-Phenotype (%) [3, 9]: 1% and 6%
Population Mitotic Cells (%) [3, 9]: 10% and 0%
Population Normal (%) [3, 9]: 98% and 100%
Population Pyknosed Nuclei (%) [3, 9]: 6% and 7%
Population Tubulin-Different-Phenotype (%) [3, 9]: 2%
Total Cell Count [3, 9]: 333 and 152
